{"data": "Experimental data pooled from the literature", "note": "Lines come from different studies, so protocols differ."}
{"Compound": "O=C(O)c1cn(C2CC2)c2cc(N3CCNCC3)c(F)cc2c1=O", "target or system": "Haemophilus influenzae", "assay": "microbial growth", "endpoint": "MIC90", "value": "0.03 µg/mL"}
{"Compound": "O=C1O[C@H]([C@@H](O)CO)C(O)=C1O", "assay": "DPPH scavenging", "endpoint": "IC50", "value": "4.8 µg/mL"}
{"Compound": "CC1(C)S[C@@H]2[C@H](NC(=O)[C@H](N)c3ccccc3)C(=O)N2[C@H]1C(=O)O", "target or system": "Haemophilus influenzae", "assay": "microbial growth", "endpoint": "MIC90", "value": "128 µg/mL"}
{"Compound": "COc1cc(Nc2nccc(-c3cnn4nc(OC)ccc34)n2)cc(C(F)(F)F)c1", "target or system": "SJSA-1", "assay": "cell growth or viability, ATP luminescence", "endpoint": "IC50", "value": "510 nM"}
{"Compound": "O=C(Cc1c[nH]c2ccccc12)Nc1ccc(F)c(F)c1", "assay": "DPPH scavenging", "endpoint": "IC50", "value": "1420 nM"}
{"Compound": "CC(C)C[C@H](NC(=O)[C@H](Cc1ccccc1)NC(=O)c1cnccn1)B(O)O", "target or system": "NCI-H441", "assay": "cell growth or viability, ATP luminescence", "endpoint": "IC50", "value": "9 nM"}
{"Compound": "CCc1ccc(NC(=O)Cc2c[nH]c3ccccc23)cc1", "assay": "DPPH scavenging", "endpoint": "IC50", "value": "1920 nM"}
{"Compound": "CC(=O)Nc1cccc(-n2c(=O)n(C3CC3)c(=O)c3c(Nc4ccc(I)cc4F)n(C)c(=O)c(C)c32)c1", "target or system": "SW-620", "assay": "cell growth or viability, resazurin", "setting": "390 pM, 72 h", "endpoint": "viability", "value": "94.8%"}
